Where “and” joins values, the source holds several entries; their conditions need not be identical. Identical values can stand only once.
System: Fibroblast
Assay: Multiplex assay against human fibroblast
Assay type: toxicity, cell-based
Settings: number of replicates 2
Procedure, shortened: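 Phenotypes for tubulin, mitochondrial mass and membrane permeability are expressed as per cents of healthy-nucleus cells. Cells were stained live at seeding with Hoechst33342, BioTracker Green Microtubule Cytoskeleton Dye, MitoTracker Red and Annexin V Alexa Fluor 680, then imaged after compound addition on a CQ1 microscope at 37°C and 5% CO2. Machine-learning gating in CellPathfinder separated Hoechst high-intensity objects from normal cells, divided normal cells by nuclear state (healthy, pyknosed, fragmented) and divided pyknosed cells into mitotic or apoptotic.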

[1] = 12 h, 1 µM, compound concentration 1 uM
[2] = 12 h, 10 µM, compound concentration 10 uM
[3] = 24 h, 1 µM, compound concentration 1 uM
[4] = 24 h, 10 µM, compound concentration 10 uM
[5] = 48 h, 1 µM, compound concentration 1 uM
[6] = 48 h, 10 µM, compound concentration 10 uM

SMILES: c1ccc2c(-c3coc4cc(-c5ccc(N6CCNCC6)cc5)cnc34)ccnc2c1
- Population Apoptotic (%) [1]: 33% and 46%
- Population Fragmented Nuclei (%) [1]: 18%
- Population Healthy Nuclei (%) [1]: 69% and 66%
- Population Hoechst High Intensity Objects (%) [1]: 0%
- Population Mitochondria Different-Phenotype (%) [1]: 0% and 2%
- Population Mitotic Cells (%) [1]: 66% and 53%
- Population Normal (%) [1]: 100%
- Population Pyknosed Nuclei (%) [1]: 16% and 14%
- Population Tubulin-Different-Phenotype (%) [1]: 10% and 15%
- Total Cell Count [1]: 182 and 274
- Population Apoptotic (%) [2]: 68% and 73%
- Population Fragmented Nuclei (%) [2]: 15% and 7%
- Population Hoechst High Intensity Objects (%) [2]: 0%
- Population Mitochondria Different-Phenotype (%) [2]: 8% and 0%
- Population Mitotic Cells (%) [2]: 31% and 26%
- Population Normal (%) [2]: 100% and 98%
- Population Pyknosed Nuclei (%) [2]: 52% and 91%
- Population Tubulin-Different-Phenotype (%) [2]: 35% and 100%
- Total Cell Count [2]: 223 and 162
- Population Apoptotic (%) [3]: 44% and 60%
- Population Healthy Nuclei (%) [3]: 73% and 71%
- Population Hoechst High Intensity Objects (%) [3]: 0%
- Population Mitochondria Different-Phenotype (%) [3]: 0% and 2%
- Population Mitotic Cells (%) [3]: 56% and 40%
- Population Normal (%) [3]: 100%
- Population Pyknosed Nuclei (%) [3]: 12% and 11%
- Population Tubulin-Different-Phenotype (%) [3]: 15% and 9%
- Total Cell Count [3]: 195 and 271
- Population Apoptotic (%) [4]: 77% and 80%
- Population Fragmented Nuclei (%) [4]: 9%
- Population Hoechst High Intensity Objects (%) [4]: 0%
- Population Mitotic Cells (%) [4]: 22% and 19%
- Population Normal (%) [4]: 98% and 100%
- Population Pyknosed Nuclei (%) [4]: 83% and 66%
- Population Tubulin-Different-Phenotype (%) [4]: 80% and 50%
- Total Cell Count [4]: 163 and 202
- Population Apoptotic (%) [5]: 53% and 48%
- Population Fragmented Nuclei (%) [5]: 16% and 27%
- Population Healthy Nuclei (%) [5]: 76% and 63%
- Population Mitochondria Different-Phenotype (%) [5]: 0%
- Population Mitotic Cells (%) [5]: 46% and 51%
- Population Normal (%) [5]: 100% and 99%
- Population Pyknosed Nuclei (%) [5]: 6% and 8%
- Population Tubulin-Different-Phenotype (%) [5]: 10% and 11%
- Total Cell Count [5]: 208 and 323
- Population Apoptotic (%) [6]: 84% and 91%
- Population Fragmented Nuclei (%) [6]: 21%
- Population Healthy Nuclei (%) [6]: 28% and 18%
- Population Hoechst High Intensity Objects (%) [6]: 0%
- Population Mitochondria Different-Phenotype (%) [6]: 2% and 7%
- Population Mitotic Cells (%) [6]: 8%
- Population Normal (%) [6]: 99%
- Population Pyknosed Nuclei (%) [6]: 50% and 63%
- Population Tubulin-Different-Phenotype (%) [6]: 44% and 38%
- Total Cell Count [6]: 171 and 210

SMILES: O=C1NC(=NCc2cccs2)SC1=Cc1ccc2ncccc2c1
- Population Apoptotic (%) [1]: 31% and 38%
- Population Fragmented Nuclei (%) [1]: 17% and 11%
- Population Healthy Nuclei (%) [1]: 65% and 76%
- Population Hoechst High Intensity Objects (%) [1]: 0%
- Population Membrane Permeable-Phenotype (%) [1]: 4% and 3%
- Population Mitochondria Different-Phenotype (%) [1]: 0%
- Population Mitotic Cells (%) [1]: 68% and 61%
- Population Normal (%) [1]: 100%
- Population Pyknosed Nuclei (%) [1]: 16% and 12%
- Population Tubulin-Different-Phenotype (%) [1]: 5% and 6%
- Total Cell Count [1]: 193 and 211
- Population Apoptotic (%) [2]: 50% and 51%
- Population Fragmented Nuclei (%) [2]: 13% and 9%
- Population Healthy Nuclei (%) [2]: 74% and 78%
- Population Hoechst High Intensity Objects (%) [2]: 0%
- Population Membrane Permeable-Phenotype (%) [2]: 2% and 4%
- Population Mitochondria Different-Phenotype (%) [2]: 0% and 1%
- Population Mitotic Cells (%) [2]: 50% and 48%
- Population Normal (%) [2]: 100%
- Population Pyknosed Nuclei (%) [2]: 12%
- Population Tubulin-Different-Phenotype (%) [2]: 34% and 20%
- Total Cell Count [2]: 190 and 238
- Population Apoptotic (%) [3]: 42% and 26%
- Population Fragmented Nuclei (%) [3]: 15% and 10%
- Population Healthy Nuclei (%) [3]: 66% and 72%
- Population Hoechst High Intensity Objects (%) [3]: 0%
- Population Membrane Permeable-Phenotype (%) [3]: 2% and 6%
- Population Mitochondria Different-Phenotype (%) [3]: 0%
- Population Mitotic Cells (%) [3]: 57% and 73%
- Population Normal (%) [3]: 100%
- Population Pyknosed Nuclei (%) [3]: 18% and 17%
- Population Tubulin-Different-Phenotype (%) [3]: 4% and 6%
- Total Cell Count [3]: 183 and 219
- Population Apoptotic (%) [4]: 69% and 61%
- Population Fragmented Nuclei (%) [4]: 10% and 12%
- Population Healthy Nuclei (%) [4]: 82% and 75%
- Population Hoechst High Intensity Objects (%) [4]: 0%
- Population Membrane Permeable-Phenotype (%) [4]: 4% and 2%
- Population Mitochondria Different-Phenotype (%) [4]: 1% and 3%
- Population Mitotic Cells (%) [4]: 30% and 38%
- Population Normal (%) [4]: 100% and 99%
- Population Pyknosed Nuclei (%) [4]: 6% and 12%
- Population Tubulin-Different-Phenotype (%) [4]: 26% and 23%
- Total Cell Count [4]: 191 and 241
- Population Apoptotic (%) [5]: 65% and 75%
- Population Fragmented Nuclei (%) [5]: 17% and 14%
- Population Healthy Nuclei (%) [5]: 65% and 68%
- Population Hoechst High Intensity Objects (%) [5]: 0%
- Population Membrane Permeable-Phenotype (%) [5]: 2% and 3%
- Population Mitochondria Different-Phenotype (%) [5]: 0%
- Population Mitotic Cells (%) [5]: 34% and 25%
- Population Normal (%) [5]: 99% and 100%
- Population Pyknosed Nuclei (%) [5]: 17%
- Population Tubulin-Different-Phenotype (%) [5]: 10% and 6%
- Total Cell Count [5]: 185 and 211
- Population Apoptotic (%) [6]: 73% and 62%
- Population Fragmented Nuclei (%) [6]: 15% and 11%
- Population Healthy Nuclei (%) [6]: 77% and 76%
- Population Hoechst High Intensity Objects (%) [6]: 0%
- Population Membrane Permeable-Phenotype (%) [6]: 0%
- Population Mitochondria Different-Phenotype (%) [6]: 0% and 2%
- Population Mitotic Cells (%) [6]: 26% and 37%
- Population Normal (%) [6]: 100%
- Population Pyknosed Nuclei (%) [6]: 7% and 11%
- Population Tubulin-Different-Phenotype (%) [6]: 30% and 28%
- Total Cell Count [6]: 201 and 239
